UCH37 inh = human UCH37 deubiquitinating enzyme inhibition; Q9Y5K5; purified proteasome/UCH37, Ub-AMC cleavage fluorescence; inhibition, % (concentration not given with the values); actives 0.33% (n = 330,000); AID 588478;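 active = mean inhibition over replicate wells above about 20%, limit read from the data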;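 note: 0% = compound-free wells with enzyme and 100% = wells lacking proteasome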
Target sequence (Q9Y5K5 whole entry, looked up): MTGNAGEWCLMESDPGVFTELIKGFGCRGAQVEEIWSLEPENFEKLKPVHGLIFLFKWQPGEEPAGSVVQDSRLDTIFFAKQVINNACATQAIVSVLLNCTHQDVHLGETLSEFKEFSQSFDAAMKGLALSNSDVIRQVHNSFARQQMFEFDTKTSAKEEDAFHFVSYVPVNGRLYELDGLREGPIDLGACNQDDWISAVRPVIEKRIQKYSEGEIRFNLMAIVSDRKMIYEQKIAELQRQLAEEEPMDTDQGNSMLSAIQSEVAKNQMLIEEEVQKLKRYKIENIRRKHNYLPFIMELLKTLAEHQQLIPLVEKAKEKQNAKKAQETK
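Material: Human UCH37 enzyme supplied as purified proteasome complex | Schedule: 30 min preincubation with enzyme, 25 min cleavage at room temperature | Detection: AMC fluorescence 355/460 nm | Measure: % inhibition of Ub-AMC cleavage fluorescence | Controls: Wells without proteasome as full block, compound-free enzyme plus substrate as uninhibited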
PLCb3 inh = blocks human PLC-beta3 enzyme activity; actives 0.18% (n = 370,000); Purified PLC-beta3, fluorogenic substrate, fluorescence; AID 720704; inhibition, % at 12.2 µM; in the data active = inhibition above about 11%;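 note: 0% = median of compound wells on plate and 100% = full blocker control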
Rpn11 inh = inhibitors of human proteasome Rpn11; O00487; human 26S proteasome, Ub4-pepOG fluorescence polarization; 20S core pre-blocked with epoxomicin; inhibition, % at 20 µM; actives 0.59% (n = 360,000);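 active = inhibition at 20 µM, scaled to each plate's controls, above about 33%, limit read from the data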
Target sequence (O00487 whole entry, looked up): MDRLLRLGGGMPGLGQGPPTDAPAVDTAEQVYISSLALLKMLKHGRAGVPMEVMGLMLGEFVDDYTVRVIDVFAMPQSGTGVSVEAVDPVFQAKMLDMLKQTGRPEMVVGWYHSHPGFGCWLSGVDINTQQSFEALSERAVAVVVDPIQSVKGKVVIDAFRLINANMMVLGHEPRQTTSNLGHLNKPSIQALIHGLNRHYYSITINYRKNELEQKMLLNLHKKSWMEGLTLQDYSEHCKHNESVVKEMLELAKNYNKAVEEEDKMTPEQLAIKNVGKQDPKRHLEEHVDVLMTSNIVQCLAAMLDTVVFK
PLC-gamma1 inh = PLC-gamma1 (human) inhibition, primary screen; purified PLC-gamma1, fluorogenic substrate, fluorescence; inhibition, % at 12.2 µM; actives 0.84% (n = 370,000); in the data active = inhibition above about 9.5%
Rpn11 confirm = confirmation of human proteasome Rpn11 inhibitors. shares compounds with Rpn11 inh. actives 29% (n = 1,900). inhibition, % at 20 µM. purified human 26S proteasome, Ub4-pepOG fluorescence polarization; proteasome pretreated with epoxomicin
MMP-2 inh = counter-screen for RPN11 inhibitors: inhibition of human MMP-2; inhibition, % at 20 µM; recombinant MMP-2, FRET peptide cleavage fluorescence; actives 4% (n = 1,900); shares compounds with Rpn11 inh;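 note: human MMP-2 activated beforehand with APMA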
Thrombin FP = blocks bovine thrombin, flagging nonselective RPN11 hits; actives 13% (n = 1,900); inhibition, % at 20 µM; shares compounds with Rpn11 inh; AID 602333; bovine thrombin cleavage of Ub4-pepOG, fluorescence polarization;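 active = mean inhibition at least 40% at 20 µM, or signal 3 deviations below plate average, so some actives read negative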;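 note: plate controls were thrombin with DMSO for no effect and buffer wells lacking thrombin for full effect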
Numbers without * were called inactive; . = not tested or not shown; + = active, no number. Only some compounds are listed: those with a hit (about 1.7% of all), similar ones and a draw of the others. Cut-off read from the data, not from the text of the source, unless noted: active = inhibition above about 40%; inactive = the rest.

SMILES	UCH37 inh	PLCb3 inh	Rpn11 inh	PLC-gamma1 inh	Rpn11 confirm	MMP-2 inh	Thrombin FP
COc1ncccc1C(=O)NC1CCCc2c1cnn2-c1ccc(C)c(C)c1 (stereo not drawn)	2	-12	-3	-3	.	.	.
COc1ccc(/C=C/C(=O)c2c(C)cc(C)[nH]c2=O)c2ccccc12	0	-48	44*	-30	24	-33	5
Cc1cc(OC(C)C(=O)N(Cc2cccs2)C2CCS(=O)(=O)C2)ccc1Cl (stereo not drawn)	1	3	3	0	.	.	.
CC(=NNc1ccc(C(=O)O)cc1)c1ccc(S(=O)(=O)NCc2ccco2)cc1	19	.	.	.	.	.	.
O=C(C1CCCCC1)N1CCC(c2nc3c(nnn3Cc3ccccc3Cl)c(=O)[nH]2)CC1	2	-6	7	3	.	.	.
O=C(CCCN1C(=O)/C(=C\c2cccs2)SC1=S)NNC(=O)c1cccnc1	7	-3	166*	-1	3	13	-2
CCn1nc(C)c(C=NNC(=O)c2ccoc2C)c1C	4	.	.	.	.	.	.
O=C(NN1C(=O)/C(=C/C=C/c2ccccc2)SC1=S)c1ccncc1	8	-13	71*	-14	-3	2	19
Cc1cc(-c2cc(C(=O)O)c3ccccc3n2)c(C)s1	4	-27	36*	-14	3	-13	0
CCCN1CCc2c(sc(NC(=O)c3ccc(S(=O)(=O)N4CCCC4)cc3)c2C(N)=O)C1	7	-44	47*	-26	22	-7	11
Cc1ccc(-c2csc(NN=Cc3ccco3)n2)c(C)c1	3	.	.	.	.	.	.
Cc1cccc2[nH]c(CN(C)C(=O)C3CCC(=O)N(C4CC4)C3)nc12 (stereo not drawn)	-1	-4	7	-1	.	.	.
COc1cccc(CN2c3ccc(Br)cc3C(=O)CS2(=O)=O)c1	0	-8	94*	-7	-5	-25	-10
Cc1nn(Cc2ccc(F)cc2)c(Cl)c1C=NNC(=O)c1ccccc1	1	.	.	.	.	.	.
FC(F)(F)c1ccc2c(c1)n(Cc1ccccc1)c1[n+]2CCCCC1	1	-8	54*	4	-11	3	-21
O=C(N/N=C/c1ccccn1)c1cc(-c2ccc3ccccc3c2)n[nH]1	.	-3	137*	0	85*	-7	58*
O=C(N/N=C/c1ccncc1)c1ccncc1	.	1	0	2	.	.	.
COc1ccc(/C=N/Nc2ccc([N+](=O)[O-])cc2)cc1Cn1cc([N+](=O)[O-])cn1	.	-11	54*	-6	-3	-23	-4
Clc1ccc(N2CCN(N=Cc3cccnc3)CC2)cc1	0	.	.	.	.	.	.
Cc1cc(OC(=O)c2ccc(Cl)cc2Cl)nc(C)n1	2	-4	+	5	-2	-46	6
CCn1nnnc1SCC(=O)N1CCc2ccccc21	4	6	-6	4	.	.	.
CCOc1cc(/C=C2\NC(=S)N(c3c(C)n(C)n(-c4ccccc4)c3=O)C2=O)ccc1O	13	-16	114*	-13	67*	30	45*
CC(C)(C)c1nnc(NN=Cc2ccc(Br)cc2)n(N)c1=O	6	.	.	.	.	.	.
Cc1ccc2sc(NNC(=O)c3cc(=O)c4ccccc4o3)nc2c1C	.	-33	48*	-19	20	12	-14
Cc1c(N=C2Nc3cccc4cccc2c34)c(=O)n(-c2ccccc2)n1C	4	-50	.	-37	-10	-38	+
SMILES	UCH37 inh	PLCb3 inh	Rpn11 inh	PLC-gamma1 inh	Rpn11 confirm	MMP-2 inh	Thrombin FP
Cc1c(Cc2ccccc2)sc(N=Cc2c(O)ccc3ccccc23)c1C(N)=O	8	.	.	.	.	.	.
Cc1c([C@@H]2C[C@H]3CN(Cc4cccc(Cl)c4)C(=O)[C@]34CCCN24)cnn1C	1	-10	45*	-2	38	-33	5
CCC1CCCCN1c1ccc([N+](=O)[O-])cc1/C=N/NC(=O)Cn1c2ccccc2c(=O)c2ccccc21 (stereo not drawn)	.	-7	36*	-6	25	0	8
O=C(Nc1ccc(N2CCCC2)cc1)c1cccc(Cl)c1Cl	-6	-6	52*	-1	-1	-44	-3
CCOc1ccc(Cl)cc1-c1cc(C(=O)Nc2ccc(OC)cc2OC)[nH]n1	.	2	5	2	.	.	.
CCCCCCSc1ccc(-c2nc3ccc(Cl)cn3c2NCCCC)cc1OC	-90	-383	36*	-234	-11	18	-14
O=C(N/N=C/C=C/c1ccc([N+](=O)[O-])cc1)c1cccs1	.	2	+	-1	113*	45*	41*
CC(=O)NCCC(=O)Nc1ccc(F)cc1C	5	0	114*	4	-11	-46	0
CC(=O)NC(CCS(C)(=O)=O)C(=O)Nc1ccccc1C (stereo not drawn)	3	-1	6	-1	.	.	.
COc1ccc(N2CCN(C(=O)Cc3ccc(S(=O)(=O)N4CCOCC4)s3)CC2)cc1	1	-14	48*	-7	12	33	2
C[C@H](NC(=O)c1ncn2c1c(=O)[nH]c1ccc(Br)cc12)c1ccccc1	.	-2	+	-4	5	-2	-8
COc1ccc(-c2nn(CCC#N)cc2C=NO)cc1	4	.	.	.	.	.	.
CCCCOC(=O)Nc1nnc(CCOCC)s1	1	4	34*	0	-1	-15	-3
CCN(CC(=O)Nc1ccc(OC)cc1)CC(=O)Nc1ccc(Br)cc1F	1	-3	4	0	.	.	.
C/C(=N\Nc1ccc([N+](=O)[O-])cc1)c1cc2ccccc2o1	.	-131	108*	-85	60*	-47	35
O=C(CCN1C(=O)/C(=C\C=C\c2ccccc2)SC1=S)Nc1ccc(C(=O)O)cc1	7	-18	16	0	.	.	.
O=C(CCN1CCOCC1)NN=Cc1cc([N+](=O)[O-])ccc1OC(F)F	-1	.	.	.	.	.	.
COc1ccc(-c2ccc(/C=C3/C(=N)N4C=CSC4=NC3=O)o2)c([N+](=O)[O-])c1	12	-8	41*	-9	3	-13	13
CCCn1c(N)c(N(CCOC)C(=O)c2ccccc2F)c(=O)[nH]c1=O	1	0	2	3	.	.	.
COc1cc(/C=C2\SC(=S)N(N(C)c3ccccc3)C2=O)ccc1O	4	-13	57*	-5	6	-16	9
NCCCC[C@H]1CN=C(N)N1CC1CCCCC1	4	0	34*	1	-12	-3	47*
COc1ccc(Nc2nc(-c3cccs3)cs2)c(OC)c1	4	-10	30*	2	-15	-11	-7
C=CCNC(=S)NN=Cc1ccc(OCc2ccccc2Cl)cc1	5	.	.	.	.	.	.
O=C(NN=Cc1ccccn1)c1ccc(NC(=O)c2cccc([N+](=O)[O-])c2)cc1	6	.	.	.	.	.	.
COc1ccc(CCn2c(=N)c(C(=O)NC3CCCC3)cc3c(=O)n4ccccc4nc32)cc1	-9	-44	-2	-27	.	.	.

Compound activity deposited in PubChem by several laboratories.
